# Source: PubChem (Broad Institute)
# This is a sample that favours compounds with a hit; in the whole collection about 4.4% have one here.
# HSF1 activator = increases HSF-1 driven luciferase reporter signal; NIH3T3-HGL HSF-1 luciferase reporter, MG132, 8 h; 100% = twice DMSO control signal; activation, % at 9 µM; 300,000 tested, 1.7% active; AID 504408;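 active = mean replicate activation of at least 50% with a set share of replicates each reaching 50%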;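 note: 0% = median of the neutral control wells and 100% = twice that signal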
# T cruzi inh = T. cruzi replication inhibition; T. cruzi beta-gal in NIH3T3, luminescence, 90 h; inhibition, % (no concentration beside the values); 300,000 tested, 1.4% active;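 active = mean inhibition across valid replicates above about 55%, limit read from the data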;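 note: signal also drops with host cell toxicity which is not excluded here; 0% = plate median of DMSO wells and 100% = zero luminescence signal; higher percent means less beta-gal luminescence so fewer parasites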
#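 Read-out: Parasite load inhibition, % | Test system: Mouse NIH/3T3 fibroblasts infected with β-gal-expressing T. cruzi Tulahuen C4 | Amount: 5,000 cells/well | Medium: DMEM, 2% fetal bovine serum | Signal: GalScreen β-gal luminescence, detergent lysis, 60 min | Timing: 3 h attach, ≥90 h co-culture | Also added: Tulahuen C4 trypomastigotes, 5000/well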
# HIF act = HIF pathway transcriptional activation; activation, % at 7.5 µM (by protocol); AID 1910; 300,000 tested, 0.32% active; U2OS HRE-luciferase reporter, luminescence; normalized: DMSO 0%, desferrioxamine 100%;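 active = mean activation of at least 10% of the iron chelator positive control signal, with at least half of replicates also reaching 10%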
# Calb FLC = affects C. albicans growth with fluconazole | growth inhibition, % (test concentration not listed) | C. albicans CaCi-2 + fluconazole, Alamar Blue growth, 48 h | 300,000 tested, 0.57% active;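 active = growth inhibition above about 58% in most replicates, limit read from the data, passing the limit was not always enough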;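 note: all wells also contain fluconazole at 8 µg/ml as a sub-toxic cotreatment; 0% = median of DMSO wells and 100% = median of geldanamycin control wells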
# HSF1 inh = HSF1 inhibition | activity change, negative = inhibition, % at 7.5 µM (by protocol) | NIH3T3-HGL HSE-luciferase, MG132-induced, luminescence 8 h; stronger effect = lower value | 300,000 tested, 0.77% active;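 active = more than half of replicate wells show activity change below -50%, luminescence cut by over half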;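 note: luciferase reports HSF-1 transcriptional activity via heat shock element; 0% = median of DMSO wells and -100% = zero luminescence signal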
# An asterisk follows results filed as active; ? = inconclusive; · = not tested or not shown.
SMILES,HSF1 activator,T cruzi inh,HIF act,Calb FLC,HSF1 inh
O=C(Oc1cccc2cccnc12)c1ccc(Br)o1,66*,-21,2,3,28
Cc1cccc(N2C(=N)SCC2=O)c1C,77*,-15,0,4,20
Cc1ccccc1NC(=S)N1CCCC(c2nc3ccccc3[nH]2)C1 (stereo not drawn),1,72*,0,9,1
Cc1cccc(C(=O)NCC(=O)N2CC(=O)Nc3ccccc32)c1,-63,-1,-3,-2,-51*
COc1ccc(NS(=O)(=O)c2cc3c4c(c2)CCN4C(=O)CC3)cc1OC,4,1,2,-4,2
COc1cc(/C=C/C(=O)c2ccc(F)cc2)cc(OC)c1OC,31,7,1,-1,16
O=C(O)C(=O)/C(=C\c1cccc(Cl)c1)c1ccc2ccccc2n1,60*,0,4,56,17
O=C(CN1C(=O)c2ccccc2S1(=O)=O)N1CCCCC1,54*,-3,1,-8,11
COc1cccc2sc(Nc3nc(-c4ccccn4)cs3)nc12,128*,75*,94*,-38,100
CC[n+]1c(/C=C/c2ccc(OC)c(OC)c2)ccc2ccccc21,-33,39,2,-3,-25
N#Cc1cc2c(nc1SCC(=O)N1CCOCC1)CCCCC2,-75,13,0,9,-67*
COc1ccc(-c2cnnc(N/N=C/c3ccc(O)c(O)c3)n2)cc1,-15,-18,4,8,-5
COc1ccc(C(C[N+](=O)[O-])c2c(C)[nH]n(-c3ccccc3)c2=O)cc1 (stereo not drawn),12,-1,1,-1,7
COC(=O)C1=C(CCc2ccccc2)NC(=O)NC1c1ccc([N+](=O)[O-])cc1 (stereo not drawn),24,-15,0,-2,8
O=[N+]([O-])c1ccc(N2CCOCC2)cc1O,10,-5,0,2,5
O=C(c1ccccc1)c1ccc2nc(-c3ccc(NC(=O)c4ccccc4Br)cc3)[nH]c2c1,-6,60*,1,76*,-4
CC(=N/O)/C(C)=N\NC(=O)c1ccccn1,-73,-2,-5,4,-66*
Cc1ccc(CNC(=O)Nc2cccs2)cc1,73*,-11,1,-6,47
COC(=O)[C@@]12CCCCN1[C@H](c1ccc(SC3CCCCC3)cc1)[C@@H]1C(=O)N(C)C(=O)[C@@H]12,7,-22,0,13,-2
O=C(Cc1ccccc1[N+](=O)[O-])NCc1ccccc1Cl,31,-6,2,-8,12
COc1ccc(NC(=O)CN2C(=O)NC(C)(c3ccccc3)C2=O)cc1Cl (stereo not drawn),0,2,0,-4,0
O=C(Cc1ccc(Cl)cc1)NNC(=S)NC(=O)c1cccs1,-2,-20,0,109*,0
CC(C)(C)C(=O)C1=C(O)C(=O)N(c2ccccc2)C1c1ccccc1 (stereo not drawn),-1,-12,0,18,3
CCN(CC)c1ccc(/C=N/NC(=O)c2c(-c3ccccc3)noc2C)cc1,5,10,-1,0,-4
COc1ccccc1NC(=O)Cn1cnc2c1c(=O)n(C)c(=O)n2C,13,-10,0,-5,0
SMILES,HSF1 activator,T cruzi inh,HIF act,Calb FLC,HSF1 inh
Cc1cccc(C)c1NC(=O)NC1(C(=O)N2CCCCC2)CCCCC1,-4,-14,0,-9,1
CC(=O)/C(=N/Nc1ccc(Br)cc1)Sc1cccc2cccnc12,67*,2,0,-3,30
O=c1c2ccc(Cl)cc2nc(-c2ccc([N+](=O)[O-])cc2)n1O,9,-26,0,87*,1
COc1ccc(C(=O)NCCCNC(=O)c2cccnc2)cc1OC,0,3,-1,-4,-3
Cc1ccc(NC(=O)O/N=C/c2c(C)nn(C(C)(C)C)c2C)cc1Cl,-94,9,-4,-7,-93*
Cc1ccccc1OCC(O)Cn1c(=N)n(Cc2ccccc2)c2ccccc21 (stereo not drawn),-2,55*,-1,16,-4
Cc1cccc(-c2nsc(SCC(=O)c3ccc(Cl)cc3)n2)c1,5,13,228*,-3,-3
COc1ccc(C(=O)Nc2ccc(OCc3ccccc3)cc2)cc1[N+](=O)[O-],-67,-1,0,-15,-61*
CC(CC(=O)NC1CCCC1)c1ccccc1 (stereo not drawn),-3,-2,1,2,1
CCOC(=O)COc1ccc(S(=O)(=O)N2CCN(c3ccccc3F)CC2)cc1,5,-1,0,103*,-13
O=C(CN1CCCCCC1)NC(c1ccccc1)c1ccccc1,-6,15,-1,-6,0
COc1cc(Cl)c(C)cc1NC(=O)c1ccccc1NC(=O)CN1CCOCC1,13,-2,0,12,2
CCCN(CCC)C(=O)c1cc([N+](=O)[O-])cc2c1-c1ccc([N+](=O)[O-])cc1C2=C(C#N)C#N,26,80*,0,19,8
Cc1ccc(OCc2cn3cccnc3n2)cc1,28,-20,1,-1,10
COC(=O)c1cn[nH]c1NC(=S)Nc1ccc(Cl)c(Cl)c1,-67,9,2,28,-60*
Clc1ccc(-c2csc(N3CCOCC3)n2)cc1,53*,-13,2,16,24
O=C(NC1CCCCC1)c1cnn2c(C(F)(F)F)cc(-c3ccco3)nc12,70*,18,0,-1,19
O=[N+]([O-])c1ccccc1CNC1CCCc2ccccc21 (stereo not drawn),8,-11,0,-11,2
CCN(CC)S(=O)(=O)c1cc(OC)ccc1N=Nc1ccc(O)c2ncccc12,-48,41,4,86*,-44
Cc1ccc(-c2nc3cc(N)ccc3o2)cc1,4,3,0,?,10
Cc1[nH]n(-c2ccccc2)c(=O)c1C(C[N+](=O)[O-])c1ccccc1Cl (stereo not drawn),146*,-16,0,-3,107
CC(=O)C(CC(=O)N1CCCc2ccccc21)C(=O)Nc1ccc(F)cc1 (stereo not drawn),-10,1,0,-9,7
CCC(CC)C(=O)NCc1ccc(OC)cc1,2,-4,0,-4,-3
CCCS(=O)(=O)N1CCCC(C(=O)N2CCC(Cc3ccccc3)CC2)C1 (stereo not drawn),-86,7,0,-4,-81*
CCOCc1nnc(NC(=O)C2CCN(C(=O)C3CC(=O)N(c4ccc(C)cc4)C3)CC2)s1 (stereo not drawn),3,-11,1,-9,-9
C[C@]12CCC(O)CC1=CCC1C2CC[C@]2(C)/C(=N\NC(N)=S)CCC12 (stereo partly drawn),13,66*,-2,-6,-2
CCN(CC)c1nc(SCCOC(=O)Nc2ccccc2)nc(N(CC)CC)n1,8,68*,1,5,-2
COc1ccc(N/N=C(/N=Nc2nc(C)cc(=O)[nH]2)c2ccccc2)cc1,5,44,143*,-12,0
O=C(N/N=C/c1ccc2c(c1)OCO2)c1ccccn1,23,-2,-1,4,1
O=C1CSC(=S)N1/N=C/c1ccc(C(F)(F)F)cc1,-28,-5,0,75,-9
